In ChEMBL document CHEMBL1126177, “Synthesis and biological evaluation of N alpha-(5-deaza-5,6,7,8-tetrahydropteroyl)-L-ornithine” (J Med Chem, 1992) one finds Activity, inhibition and IC50 data, which are given here for 2 compounds.

The subject of assay [1] is MCF7. The assay is described as follows: In vitro effect on dihydrofolate (DHF) in MCF-7 cells at 1 uM(control= 0.2); Folate pools. Type of assay: functional, Homo sapiens.
Assay [2] relates to MCF7. In words: In vitro effect on tetrahydrofolate (THF) in MCF-7 cells at 1 uM(control= 1.0); Folate pools. The format is functional, Homo sapiens.
Assay [3] concerns MCF7. In words: In vitro effect on 10-formyltetrahydrofolate (10-CHO-THF) in MCF-7 cells at 1 uM(control= 1.7); Folate pools. Type of assay: functional, Homo sapiens.
The subject of assay [4] is MCF7. The assay is described as follows: In vitro effect on 10-formylfolic acid (10-CHO-FA) in MCF-7 cells at 1 uM(control= 0.1); Folate pools. Type of assay: functional, Homo sapiens.
For assay [5], the system named is MCF7. The assay is described as follows: In vitro effect on 5-methyltetrahydrofolate (5-CH3-THF) in MCF-7 cells at 1 uM(control= 0.7); Folate pools. The format is functional, Homo sapiens.
Assay [6] concerns MCF7. The assay is described as follows: In vitro effect on 10-formyldihydrofolate (10-CHO-DHF) in MCF-7 cells at 1 uM(control= 0.2); Folate pools. The format is functional, Homo sapiens.
The test system of assay [7] is MCF7. In words: In vitro effect on total folates in MCF-7 cells at 1 uM(control= 4.0); Folate pools. Type of assay: functional, Homo sapiens.
Assay [8] deals with MCF7. The assay is described as follows: In vitro effect on 5-formyltetrahydrofolate (5-CHO-THF) in MCF-7 cells at 1 uM(control= 0.1); Folate pools. Type of assay: functional, Homo sapiens.
The test system of assay [9] is MCF7. The assay is described as follows: In vitro effect on folic acid (FA) in MCF-7 cells at 1 uM(control= 0.0); Folate pools. The format is functional, Homo sapiens.
Assay [10] deals with MCF7. The assay is described as follows: In vitro effect on 5-methyltetrahydrofolate (5-CH3-THF) in MCF-7 cells at 100 uM (control= 0.7); Folate pools. The format is functional, Homo sapiens.
The subject of assay [11] is MCF7. In words: In vitro effect on total folates in MCF-7 cells at 50 uM (control= 4.0); Folate pools. The format is functional, Homo sapiens.
Assay [12] deals with MCF7. In words: In vitro effect on 5-formyltetrahydrofolate (5-CHO-THF) in MCF-7 cells at 50 uM(control=0.1); Folate pools. Type of assay: functional, Homo sapiens.
Assay [13] concerns MCF7. In words: In vitro effect on total folates in MCF-7 cells at 100 uM(control= 4.0); Folate pools. Type of assay: functional, Homo sapiens.
Assay [14] has as its system MCF7. In words: In vitro effect on dihydrofolate (DHF) in MCF-7 cells at 100 uM (control= 0.2); Folate pools. The format is functional, Homo sapiens.
Assay [15] concerns MCF7. The assay is described as follows: In vitro effect on 10-formyldihydrofolate (10-CHO-DHF) in MCF-7 cells at 100 uM (control= 0.2); Folate pools. The format is functional, Homo sapiens.
Assay [16] relates to MCF7. The assay is described as follows: In vitro effect on 10-formyltetrahydrofolate (10-CHO-THF) in MCF-7 cells at 50 uM (control= 1.7); Folate pools. The format is functional, Homo sapiens.
Assay [17] has as its target Bifunctional purine biosynthesis protein ATIC (Homo sapiens) (UniProt P31939). In words: Compound was evaluated for the inhibition of 5-aminoimidazole-4-carboxamide ribonucleotide transformylase obtained from human at 100 uM. In outline:
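AICAR transformylase partially purified from human MOLT-4 cells by a modified literature procedure. Activity was followed with a continuous spectrophotometric assay.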

Assay [18] deals with MCF7. The assay is described as follows: In vitro effect on 10-formylfolic acid (10-CHO-FA) in MCF-7 cells at 50 uM(control= 0.1); Folate pools. Type of assay: functional, Homo sapiens.
The next assay addresses Thymidylate synthase (Homo sapiens, UniProt P04818). The assay is described as follows: Compound was evaluated for the inhibition of thymidylate synthase obtained from human. Conditions: read-out: I50. In outline: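 Human thymidylate synthase came from an SV40-transformed fibroblast line, cloned and expressed in E. coli, and purified to homogeneity by affinity chromatography. Activity was measured by the ³H-release method.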

The test system of assay [19] is MCF7. In words: In vitro effect on 10-formyltetrahydrofolate (10-CHO-THF) in MCF-7 cells at 100 uM (control= 1.7); Folate pools. The format is functional, Homo sapiens.
The test system of assay [20] is MCF7. The assay is described as follows: In vitro effect on folic acid (FA) in MCF-7 cells at 100 uM (control= 0.0); Folate pools. Type of assay: functional, Homo sapiens.
Assay [21] concerns MCF7. In words: In vitro effect on tetrahydrofolate (THF) in MCF-7 cells at 50 uM (control=1.0); Folate pools. The format is functional, Homo sapiens.
Assay [22] relates to MCF7. The assay is described as follows: In vitro effect on 5-formyltetrahydrofolate (5-CHO-THF) in MCF-7 cells at 100 uM (control= 0.1); Folate pools. The format is functional, Homo sapiens.
The subject of assay [23] is MCF7. The assay is described as follows: In vitro effect on 10-formyldihydrofolate (10-CHO-DHF) in MCF-7 cells at 50 uM (control= 0.2); Folate pools. Type of assay: functional, Homo sapiens.
The test system of assay [24] is MCF7. The assay is described as follows: In vitro effect on tetrahydrofolate (THF) in MCF-7 cells at 100 uM(control= 1.0); Folate pools. Type of assay: functional, Homo sapiens.
Assay [25] has as its system MCF7. In words: In vitro effect on 10-formylfolic acid (10-CHO-FA) in MCF-7 cells at 100 uM(control= 0.1); Folate pools. The format is functional, Homo sapiens.
Assay [26] has as its system MCF7. In words: In vitro effect on folic acid (FA) in MCF-7 cells at 50 uM (control= 0.0); Folate pools. The format is functional, Homo sapiens.
Assay [27] deals with MCF7. In words: In vitro effect on 5-methyltetrahydrofolate (5-CH3-THF) in MCF-7 cells at 50 uM(control=0.7); Folate pools. The format is functional, Homo sapiens.
The next assay addresses T1, Dihydrofolate reductase (Homo sapiens, UniProt P00374).
T1 sequence (P00374 whole entry): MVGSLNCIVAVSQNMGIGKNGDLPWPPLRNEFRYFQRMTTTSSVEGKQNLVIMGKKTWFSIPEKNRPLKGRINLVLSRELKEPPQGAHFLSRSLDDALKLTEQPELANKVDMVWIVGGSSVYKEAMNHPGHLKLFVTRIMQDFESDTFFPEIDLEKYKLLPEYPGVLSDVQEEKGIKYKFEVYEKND
In words: Compound was evaluated for the inhibition of dihydrofolate reductase obtained from human. As to conditions: read-out: I50.

Assay [28] relates to MCF7. The assay is described as follows: In vitro effect on dihydrofolate (DHF) in MCF-7 cells at 50 uM (control=0.2); Folate pools. Type of assay: functional, Homo sapiens.

Chain of Thymidylate synthase (P04818 whole entry): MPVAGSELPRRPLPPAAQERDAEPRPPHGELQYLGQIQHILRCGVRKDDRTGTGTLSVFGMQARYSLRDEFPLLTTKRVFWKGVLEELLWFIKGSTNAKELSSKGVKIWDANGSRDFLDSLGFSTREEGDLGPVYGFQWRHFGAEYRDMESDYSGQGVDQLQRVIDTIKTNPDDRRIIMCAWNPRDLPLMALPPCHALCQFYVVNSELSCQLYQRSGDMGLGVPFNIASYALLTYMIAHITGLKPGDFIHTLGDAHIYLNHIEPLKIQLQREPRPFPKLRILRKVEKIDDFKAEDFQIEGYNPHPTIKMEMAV
Chain of Bifunctional purine biosynthesis protein ATIC (Homo sapiens) (P31939 whole entry, looked up): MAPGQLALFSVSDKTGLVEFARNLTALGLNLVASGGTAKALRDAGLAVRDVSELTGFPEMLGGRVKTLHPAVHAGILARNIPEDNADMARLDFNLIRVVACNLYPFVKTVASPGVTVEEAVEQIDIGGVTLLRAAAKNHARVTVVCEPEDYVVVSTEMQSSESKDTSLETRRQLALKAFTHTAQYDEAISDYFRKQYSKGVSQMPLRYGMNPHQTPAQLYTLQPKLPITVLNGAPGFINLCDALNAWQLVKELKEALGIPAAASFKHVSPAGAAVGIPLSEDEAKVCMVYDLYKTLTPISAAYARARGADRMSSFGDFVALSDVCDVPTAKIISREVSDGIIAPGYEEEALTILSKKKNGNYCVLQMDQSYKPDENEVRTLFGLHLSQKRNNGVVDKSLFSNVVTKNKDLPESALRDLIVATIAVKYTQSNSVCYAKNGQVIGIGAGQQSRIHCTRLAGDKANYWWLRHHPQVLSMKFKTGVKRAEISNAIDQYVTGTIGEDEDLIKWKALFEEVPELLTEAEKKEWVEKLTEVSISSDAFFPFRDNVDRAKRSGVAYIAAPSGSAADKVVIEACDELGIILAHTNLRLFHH

Regarding `CN(Cc1cnc2nc(N)nc(N)c2n1)c1ccc(C(=O)N[C@@H](CCC(=O)O)C(=O)O)cc1` [METHOTREXATE], the Activity in the assay on MCF7 [1] is on record as 1.6 pM (10e6*cells)-1; with MCF7 [2], 0.4 pM (10e6*cells)-1; in the assay on MCF7 [3], 0.8 pM (10e6*cells)-1; in the assay with MCF7 [4], 0.3 pM (10e6*cells)-1; in the assay on MCF7 [5], 0.1 pM (10e6*cells)-1; in the assay on MCF7 [6] it was 0.6 pM (10e6*cells)-1. For the same compound, the figures for the Activity with MCF7 [7], with MCF7 [8] and in the assay on MCF7 [9] were 4.1 pM (10e6*cells)-1, 0.1 pM (10e6*cells)-1 and 0.1 pM (10e6*cells)-1, respectively.
For the compound `NCCCC(NC(=O)c1ccc(NCC2CNc3nc(N)nc(O)c3C2)cc1)C(=O)O` (stereo not given), the Activity with MCF7 [10] is listed as 0.6 pM (10e6*cells)-1; in the assay on MCF7 [11], 4.1 pM (10e6*cells)-1; with MCF7 [12], 0.2 pM (10e6*cells)-1; with MCF7 [13] it was 3.9 pM (10e6*cells)-1; in the assay on MCF7 [14] it was 0.2 pM (10e6*cells)-1; in the assay with MCF7 [15] it was 0.3 pM (10e6*cells)-1. Further, the Activity in the assay on MCF7 [16] was 1.8 pM (10e6*cells)-1; in the assay with MCF7 [18], 0.2 pM (10e6*cells)-1; in the assay with MCF7 [19] it was 1.7 pM (10e6*cells)-1; in the assay on MCF7 [20], 0 pM (10e6*cells)-1; in the assay with MCF7 [21], 1 pM (10e6*cells)-1; in the assay on MCF7 [22], 0.1 pM (10e6*cells)-1. For the same compound, the Activity in the assay with MCF7 [23] was 0.3 pM (10e6*cells)-1; with MCF7 [24], 0.9 pM (10e6*cells)-1; in the assay with MCF7 [25] it was 0.1 pM (10e6*cells)-1; with MCF7 [26] it was 0 pM (10e6*cells)-1; in the assay with MCF7 [27], 0.6 pM (10e6*cells)-1; in the assay on MCF7 [28] it was 0.2 pM (10e6*cells)-1. Also, the inhibition in assay [17] worked out at 16%. Further, the IC50 on Thymidylate synthase came to 470 µM; at Dihydrofolate reductase, 2 µM.
